Results published in the RNAGym collection of RNA variant scans (doi:10.1126/science.aae0568).
Fewer inactive variants are shown than the library holds.

B1: tRNA (parent)
chain: GUUCCGUUGGCGUAAUGGUAACGCGUCUCCCUCCUAAGGAGAAGACUGCGGGUUCGAGUCCCGUACGGAACG

Variants of: B1
Assay: yeast fitness relative to wild type (ratio to wild type); higher = fitter; tRNA-Arg(CCU), competitive growth, 37 C, YPD
Outline: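 The tRNA-Arg(CCU) gene variants were made by chemical synthesis with a 3% per-site mutation rate at 69 sites and inserted at the native genomic locus of Saccharomyces cerevisiae. After pooling, the strains were competed in YPD at 37°C for 24 hours in six parallel replicates. Gene amplicons from the start population and each end population were read by 100-nucleotide paired-end sequencing, and Darwinian fitness relative to wild type was taken from genotype frequency changes. Genotypes needed ≥ 100 starting reads, and estimates < 0.5 were set to 0.5.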

Variant | yeast fitness
GUACCGUUGGCGUAAUGGUAACGCGUCUCCCUCCUAAGGAGGAGACUGCGGCUUCGGGUCCCGUACGGAACG | ≤ 0.5
GUUCCGUUGGCGUAAUGGUAACGCGUAUCCCUCCUAAGGAGAAGACUGCGGGUUCGAGUUGCGUGCGGAACG | 0.598
GUUCCGUUGGCGAAAUGGUAACGCGUCUCCCUCCUAUGGAGAAGACUGCGGGGUCGAGUCCCGUACGGAACG | 0.536
GUUCCGUUGGCGUAAUGGUAACGUGUCUCCCUCCUAACGGGAAGACUGCGGGUUCGAGUCCCGUACGGAACG | ≤ 0.5
GUUCCGUGGGCGUAAUGGUAACGAGUCUCGCUCCUAAGGGGAAGACUGCGGGUUCGAGUCCCGUACGGAACG | 0.559
GUUCCGUUGGCGUAAUGGUUACGCGUCUCCCUCCUAAGGAGAAGACUGCGGGUUCGAGUCCCGUAUGGAUCG | 0.646
GUUCCGUCGGCGUAACGGUAACGCGUCUCCCUCCUAAGGAGAAGACUGCGGGUUCGAGUCCCGUACGGCACG | 0.709
GUUCCGUUGGCGUAAAGGUAACGCGUCUCCCUCCUAAGGAGCAGACUGCGGGUUCGAGUCCCGUACGGAACG | 0.854
GUUCGGUUGGCGUAAUGGUAACGCGUCUCCCUCGUAAGGAGAAGAUUGUGGGUUCGAGUCCCGUACGGAACG | ≤ 0.5
GUUUCGUUGGCGUAAUGGUAAGGCGUCACCCUCCUUAGGAGAAGACUGCGGGUUGGAGUCCUGUACGGAACG | ≤ 0.5
GUUCCGUUGGCGUAAUGGUAACGCGUCUCCCUCGUAAGGAGAAGACUGCGGGUGCGAGUCCCGUACGGAACG | ≤ 0.5
GUUCCGUUGGCGUAAUGGUAACGCGCCUCCCUCCCAUGGAGAAGACUGCGGGUUCGAGUCCCGUACGGAACG | ≤ 0.5
GUUCCGUUGGUGUAAUGGUAACGCGUCUCCCUCCUAAGGAGAAGACCGCGGGUUCGGGUCCCGUACGGUACG | 0.565
GUUCCGUUGACGUAAUGGUAACGCGUCUCCCUCCUAAGGAGAAGACUGCGGGUUCGAGUCCCGUACGAAGCG | 0.596
GAUCCGUUAGCGUAAUGGUAACGCGUCUCCCUCCUAAGGAGAAGACUGAGGGUUCGAGUCCCGUACGGAACG | ≤ 0.5
GUUCUGUUGGCGUAAUGGUCACGCGUCUCCCUCCUAAGGAGAAGACUGCGGGUUCGAGUCCCGUACAGAACG | 1.01
GUUCCGUUGGCGUAGUGGUAACGCGUCUCCCUCCAAAGGAGAAGACUGCGGGUUCGAGUCCCGUCCGGAACG | ≤ 0.5
GUUCAGUUGGGGUAAUGGUAACGCGUCUCCCUCCUAAGGACAAGACUGCGGGUUCGAGUCCCGUACGUAACG | 0.524
GUUCCGUUGGCGUAAUGGUAACGCGUCUCCCUCCUAGGAAGAAGACUGCGGGUUCGAGUCCCGUACGGAACG | 0.638

Variant | yeast fitness
GUUCCGUUGGCGUAAUGGUAACGCGUCUCCCUCCUAAGGAGAAGACUGCGGGUUCGAGCUCCGUACGGAACG | 0.704
GUUCCGUUCGCGUAAUGGUAACGCGACUCCCUCCUAAGGCGAAGACUGCGGGUUUGAGUCCCGUAAGGUACG | ≤ 0.5
GUUCCGUUGGCGUAAUGGUGACGCGUCUCACUCCUAAGGAGAAGACUGCGGGUUCGAGUCCCGUACGGCACG | 0.752
GGUCCGGUGGCGUAACGGUAACGCGUCUCCCUCUUAAGGAGAAGACUGCAGGUCCGAGUCCCGUUCGGAACG | ≤ 0.5
GUUCCGUUGGCGUAAGGGUAACGCGUCUCCCUCCUAAGGGGAAGACUGCGGGUUCGAGUCCCGUACGGAACG | 0.935
GUUCCGUUCGCGUCACGGUAACGCGUUUACCUGCUAAGGAGAAGACUGCGGGUUCGAGUCCCGUAAGGAACG | 0.577
GUUCCGUUGCCGUAAUGGUAACGCGUCUCCCUCAUAAGGAGAAGACUGCGGGUUCGUGUCCCGUACCGAACG | 0.64
GUUCCGUUGGCGUAAUGGUAACGCGUCUCCCCCCUAAGGAGAAGACUCCGGGUUCGAGUCCCGUACGGAACG | 0.862
GUUCCGUUCGCGCAAUGGUGACGCGUCUCCGUCCUAAGGAGAAGACUGCGGGUUCGGGUCCCGUACGGAACG | ≤ 0.5
GUUCCGUUGGCGUAAUGGUAACGCGUCUCCAUUCUAAGGAGAAGACUGCGGGUUGGAGUCCCGUACGGAACG | ≤ 0.5
GUUCCGUUGGCGUAAUGGUAACGCGUCUCUCUCCUAAGGAGAAGACUGCGGGUUCGAGUCCCGUAUGGAACG | 0.777
GUUCCGUUGGCGUAAUGGUAACGCGUCUCCCUCCUAAAGAGAAGACUGCGGGUUCGAGUCCUGUACGGCACG | 0.717
GUUCCGAUGGCGUAAUGGAAACGCGUCUCCCUCCUAAGGAGAAGACUGCGGGUUCGAGUCCCGUACGGCACG | 0.502
GUUCCGUUGGCGUAAUGGUAACGCGUCUCCCUCCUAAGGGGAAGACUGCGGGUUCGAGUCCCGUACAGCACG | 0.513
GUUCCGUUGGCGUAAUGGUAACCCGUCUCCCUCCUAAGGAGAAGACUGCGGGUUCGAGUACCGUACGGAUCG | 0.536
GUUCCGUUGGCGUAAUGGUAACGCGUCUCCCGCCUAAGGAGAAGACUGCGGGUUAGGGUCCCGUACGGAACG | ≤ 0.5
GUUCCGCUGGCGUAAUGGUACCGCGUCUCCCUCGGAAGGAGAACACUGCGGGUUCGAGUCGCGUACGGAACG | 0.636
GUUCCGUUGGCGUACUGGUAACGCGUCUCCCUCCUAAGGCGAAGACUGGGGGUUCGAGUCCCGUACGGAACG | ≤ 0.5
